We go through 17 compounds from ChEMBL document CHEMBL3580662, “(R)-2-Phenylpyrrolidine Substituted Imidazopyridazines: A New Class of Potent and Selective Pan-TRK Inhibitors” (ACS Med Chem Lett, 2015).

pIC50: −log10 of the molar value.

Data set [1] is described as follows: Cytotoxicity against wild type mouse BA/F3 cells assessed as inhibition of cell proliferation after 48 hrs by luciferase reporter gene assay in presence of recombinant mouse IL3. It counts as functional, cell-based. To be noted: BaF3, 48 h. In a few lines:
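Parental wild-type Ba/F3 cells grown with IL-3; proliferation assay, IC50 in μM.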
Background: A reporter such as luciferase makes a cellular process visible.

Data set [2] relates to Rattus norvegicus. Nature of the data set: Plasma clearance in Sprague-Dawley rat at 3 mg/kg, iv and 10 mg/kg, po relative to hepatic blood flow. The format is ADME, organism-based. To be noted: in vivo.
Data set [3] is described as follows: Oral bioavailability in Sprague-Dawley rat at 10 mg/kg. It counts as ADME, organism-based. Particulars: in vivo. The procedure, abridged:
(§1)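 Male Sprague–Dawley rats dosed intravenously at 3 mg/kg and orally at 10 mg/kg, each as a solution in 75% PEG300/25% D5W. Plasma sampled for clearance, Vss, T1/2, oral AUC, Cmax and oral bioavailability F(%).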

Data set [4] in a line: Plasma clearance in Sprague-Dawley rat at 3 mg/kg, iv and 10 mg/kg, po. It counts as ADME, organism-based. The procedure, abridged: as §1
A short description of data set [5]: Volume of distribution at steady state in Sprague-Dawley rat at 3 mg/kg, iv and 10 mg/kg, po. The format is ADME, organism-based. To be noted: in vivo, read-out: Vdss. The procedure, abridged: as §1
Data set [6] in a line: AUC in Sprague-Dawley rat at 10 mg/kg, po. The format is ADME, organism-based. To be noted: in vivo. In a few lines: as §1
Data set [7] is described as follows: Half life in Sprague-Dawley rat at 3 mg/kg, iv and 10 mg/kg, po. The format is ADME, organism-based. To be noted: in vivo. In a few lines:
as §1

The nature of data set [8]: Cmax in Sprague-Dawley rat at 10 mg/kg, po. Details: dose 10 mg/kg, route oral. The format is ADME, organism-based. To be noted: in vivo. The procedure, abridged:
as §1

In data set [9] the target is Tyrosine-protein kinase JAK2 (Homo sapiens, UniProt O60674). Kind of data set: Inhibition of Tel-fused JAK2 (unknown origin) expressed in mouse BA/F3 cells after 48 hrs by luciferase reporter gene assay in absence of recombinant mouse IL3. The format is cell-based. To be noted: baf3.
Data set [10] in a line: Volume of distribution at steady state in Wistar rat at 3 mg/kg, iv and 10 mg/kg, po. To be noted: in vivo, read-out: Vdss. It counts as ADME, organism-based. The procedure, abridged: (§2)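 Male Wistar rats given 3 mg/kg IV and 10 mg/kg PO, formulated as a solution in 75% PEG300/25% D5W. Plasma PK parameters derived: CL, Vss, T1/2, AUC and Cmax after oral dosing, and F(%).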

The nature of data set [11]: Half life in Wistar rat at 3 mg/kg, iv and 10 mg/kg, po. Particulars: in vivo. It counts as ADME, organism-based. In a few lines:
as §2

A short description of data set [12]: Cmax in Wistar rat at 10 mg/kg, po. Particulars: in vivo. The format is ADME, organism-based. Details: dose 10 mg/kg, route oral. The procedure, abridged:
as §2

The nature of data set [13]: AUC in Wistar rat at 10 mg/kg, po. It counts as ADME, organism-based. To be noted: in vivo. In a few lines: as §2
Data set [14] in a line: Plasma clearance in Wistar rat at 3 mg/kg, iv and 10 mg/kg, po. The format is ADME, organism-based. The procedure, abridged:
as §2

The nature of data set [15]: Ratio of Cmax in brain to Cmax in plasma of Balb/C mouse at 20 mg/kg, po. To be noted: brain and plasma, read-out: BPR. It counts as ADME, organism-based.
Data set [16] concerns Rattus norvegicus. Nature of the data set: Toxicity in CRL RNU nude rat xenografted with human KM12 cells assessed as increase in body weight at 25 to 50 mg/kg, po bid administered for 14 days measured on day 14 post last dose. It counts as organism-based. Particulars: in vivo, 336 h.
The subject of data set [17] is KM12. Kind of data set: Antitumor activity against human KM12 cells xenografted in po dosed CRL RNU nude rat assessed as tumor growth inhibition administered as bid for 14 days. The format is functional, organism-based. The procedure, abridged:
(§3)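 Female CRL RNU nude rats transplanted with KM12 tumor tissue; dosing started 10 days postimplant, twice daily for 14 days at 6.25, 12.5, 25 or 50 mg/kg alongside vehicle. Efficacy read as tumor volume.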

Data set [18] is described as follows: Ratio of AUC in brain to AUC in plasma of Balb/C mouse at 20 mg/kg, po. The format is ADME, organism-based. To be noted: brain and plasma, read-out: Ratio AUC.
For data set [19], the system named is Rattus norvegicus. Nature of the data set: Plasma clearance in Wistar rat at 3 mg/kg, iv and 10 mg/kg, po relative to hepatic blood flow. It counts as ADME, organism-based. Particulars: in vivo.
Data set [20] can be described thus: Oral bioavailability in Wistar rat at 10 mg/kg. To be noted: in vivo. It counts as ADME, organism-based. The procedure, abridged: as §2
In data set [21] the test system is KM12. Kind of data set: Antitumor activity against human KM12 cells xenografted in CRL RNU nude rat assessed as induction of tumor regression at 50 mg/kg, po bid administered for 14 days relative to vehicle-treated control. It counts as functional. The procedure, abridged: as §3
A general note: Xenograft models place foreign cells or tissue in a host animal.

Data set [22] deals with BDNF/NT-3 growth factors receptor (Homo sapiens, UniProt Q16620). Kind of data set: Inhibition of TRKB (unknown origin) by scintillation proximity assay. The procedure, abridged: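 TRKB biochemical inhibition measured by scintillation proximity assay; IC50 reported.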
A general note: Scintillation proximity formats need no separation of bound from free tracer.

Chain of Tyrosine-protein kinase JAK2 (O60674 whole entry, looked up, the tested form may be a part): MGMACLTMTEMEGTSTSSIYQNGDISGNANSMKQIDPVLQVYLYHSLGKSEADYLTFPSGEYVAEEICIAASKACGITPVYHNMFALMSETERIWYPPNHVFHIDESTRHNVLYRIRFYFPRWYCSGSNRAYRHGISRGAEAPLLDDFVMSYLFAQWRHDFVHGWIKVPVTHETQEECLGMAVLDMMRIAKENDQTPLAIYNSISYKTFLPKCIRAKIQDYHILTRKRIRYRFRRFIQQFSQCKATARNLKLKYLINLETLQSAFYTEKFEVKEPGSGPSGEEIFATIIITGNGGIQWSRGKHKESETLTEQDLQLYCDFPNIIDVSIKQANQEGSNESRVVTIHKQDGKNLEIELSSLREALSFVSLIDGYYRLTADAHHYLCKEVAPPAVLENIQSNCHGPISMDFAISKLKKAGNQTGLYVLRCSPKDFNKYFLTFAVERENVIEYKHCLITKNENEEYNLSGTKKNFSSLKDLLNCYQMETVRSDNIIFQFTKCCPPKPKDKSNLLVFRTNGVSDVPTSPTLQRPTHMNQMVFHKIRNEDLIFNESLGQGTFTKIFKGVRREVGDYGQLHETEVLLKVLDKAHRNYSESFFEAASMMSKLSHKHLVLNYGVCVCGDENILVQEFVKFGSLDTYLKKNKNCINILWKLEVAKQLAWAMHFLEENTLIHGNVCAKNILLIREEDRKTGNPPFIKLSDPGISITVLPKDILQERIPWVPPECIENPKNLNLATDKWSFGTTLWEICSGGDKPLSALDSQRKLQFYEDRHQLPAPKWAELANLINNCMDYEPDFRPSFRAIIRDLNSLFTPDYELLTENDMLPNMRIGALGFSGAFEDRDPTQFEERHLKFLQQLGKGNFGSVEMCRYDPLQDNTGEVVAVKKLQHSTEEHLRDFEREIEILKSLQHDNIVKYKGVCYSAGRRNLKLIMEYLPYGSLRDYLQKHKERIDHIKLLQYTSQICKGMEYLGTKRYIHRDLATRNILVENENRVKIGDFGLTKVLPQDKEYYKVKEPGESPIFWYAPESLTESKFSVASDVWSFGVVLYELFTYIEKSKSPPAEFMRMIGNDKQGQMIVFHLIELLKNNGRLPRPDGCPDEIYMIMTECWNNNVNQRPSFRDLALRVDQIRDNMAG
Chain of BDNF/NT-3 growth factors receptor (Q16620 whole entry): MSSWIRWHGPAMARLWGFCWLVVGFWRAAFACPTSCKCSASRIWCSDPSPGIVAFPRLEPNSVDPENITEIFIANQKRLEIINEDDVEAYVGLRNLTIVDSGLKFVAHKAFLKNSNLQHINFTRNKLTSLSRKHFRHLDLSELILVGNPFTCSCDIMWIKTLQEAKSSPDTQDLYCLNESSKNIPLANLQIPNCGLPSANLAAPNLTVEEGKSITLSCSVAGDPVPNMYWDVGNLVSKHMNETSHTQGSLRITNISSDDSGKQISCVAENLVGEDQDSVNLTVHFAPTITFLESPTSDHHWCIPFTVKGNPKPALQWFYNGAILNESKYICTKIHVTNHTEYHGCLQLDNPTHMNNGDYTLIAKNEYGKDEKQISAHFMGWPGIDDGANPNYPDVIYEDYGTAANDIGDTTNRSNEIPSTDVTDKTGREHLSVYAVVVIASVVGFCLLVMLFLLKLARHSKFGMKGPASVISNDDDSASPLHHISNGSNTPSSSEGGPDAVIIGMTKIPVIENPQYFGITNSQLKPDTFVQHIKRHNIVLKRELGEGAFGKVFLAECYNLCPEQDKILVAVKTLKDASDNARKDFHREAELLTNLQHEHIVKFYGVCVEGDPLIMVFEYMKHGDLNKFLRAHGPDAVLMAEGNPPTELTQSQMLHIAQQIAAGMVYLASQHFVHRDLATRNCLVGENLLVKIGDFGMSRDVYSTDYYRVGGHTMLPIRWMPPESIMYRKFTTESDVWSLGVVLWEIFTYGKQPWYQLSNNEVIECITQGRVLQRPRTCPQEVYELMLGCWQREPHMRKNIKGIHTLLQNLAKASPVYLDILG

With `O=C(Nc1ccc(-c2cnc3ccc(NCc4cccc(F)c4)nn23)cc1)C1CCOCC1`, in [1], the pIC50 is 5.52.

With `OC1CCN(c2cccc(-c3cnc4ccc(N5CCC[C@@H]5c5cccc(F)c5)nn34)n2)CC1`, the CL with Rattus norvegicus [2] was 100%. The compound also came in with a bioavailability in data set [3] of 10%. This compound also displayed a clearance in data set [4] of 56.9 mL/min/kg. In data set [5], the Vd was found to be 2.3 L/kg. The area under the curve (AUC) in [6] was found to be 0.659 µM·h. Further, the half-life in [7] was 49.8 min. In data set [8], this compound registered a Cmax of 110 nM. In addition, the negative logarithm of the IC50 (pIC50) in data set [1] is under 5.00.

As to `N#Cc1ccc(-c2cnc3ccc(N4CCCC4c4cccc(F)c4)nn23)cc1` (racemic), the pIC50 in [1] is under 5.00.

With `OC1CCN(c2cc(-c3cnc4ccc(N5CCC[C@@H]5c5cccc(F)c5)nn34)ccn2)CC1`, the pIC50 is 5.25 in data set [9] and 5.23 in data set [1]. Besides, the Vd in data set [10] stood at 4.9 L/kg. The same compound gave a half-life in [11] of 96 min. The compound further registered a maximum concentration (Cmax) in data set [12] of 215 nM. The compound further came in with an AUC in data set [13] of 1.88 µM·h. Also, the clearance in [14] turned out to be 45.2 mL/min/kg. In addition, the Kp in data set [15] and in [18] was 0.2 in each case. Further, the Activity result is listed as “Toxic” in the data set with Rattus norvegicus [16] and 20% in the data set with KM12 [21]. Further, the TGI entry with KM12 [17] is “Dose-dependent effect”. In addition, the CL in the data set on Rattus norvegicus [19] was 82%. In addition, the bioavailability in data set [20] was determined as 27%.

`N#Cc1ccc(-c2cnc3ccc(N4CCOCC4c4cccc(F)c4)nn23)cc1` (racemic): in data set [1], the pIC50 was under 5.00.

With `NS(=O)(=O)c1ccc(-c2cnc3ccc(NCc4cccc(F)c4)nn23)cc1`, in data set [1], the pIC50 is 5.60.

In the case of `N#Cc1ccc(-c2cnc3ccc(NCc4ccccc4)nn23)cc1`, the results for the pIC50 in data set [9], in data set [1] and in data set [22] were 5.33, 5.15 and 7.08, respectively.

As to `CN(Cc1ccccc1)c1ccc2ncc(-c3ccc(C#N)cc3)n2n1`, the negative logarithm of the IC50 (pIC50) in data set [1] is 5.23.

Turning to `N#Cc1ccc(-c2cnc3ccc(N4CCCCC4c4cccc(F)c4)nn23)cc1` (racemic), in data set [1], the negative logarithm of the IC50 (pIC50) was under 5.00.

For the compound `N#Cc1ccc(-c2cnc3ccc(N4CCC[C@H]4c4cccc(F)c4)nn23)cc1`, the negative logarithm of the IC50 (pIC50) in data set [1] was 5.03.

Regarding `Fc1cccc([C@H]2CCCN2c2ccc3ncc(-c4ccccn4)n3n2)c1`, the pIC50 in data set [9] is 5.17; in data set [1], under 5.00.

Turning to `O=C(O)CN1CCN(c2cc(-c3cnc4ccc(N5CCC[C@@H]5c5cccc(F)c5)nn34)ccn2)CC1`, the pIC50 in data set [9] is 5.57; in data set [1], 5.32. Also, the CL in the data set on Rattus norvegicus [2] was 82%. The bioavailability in data set [3] was 26%. The clearance in [4] came out at 45.5 mL/min/kg. The Vd in data set [5] is 2.4 L/kg. In addition, the Kp in [15] and in data set [18] was 0.8 each time. In data set [6], this compound registered an AUC of 1.9 µM·h. The half-life in data set [7] was 54 min. In addition, the Cmax in [8] was 250 nM.

Turning to `N#Cc1ccc(-c2cnc3ccc(N4CCC[C@@H]4c4cccc(F)c4)nn23)cc1`, in data set [1], the negative-log IC50 (pIC50) is under 5.00.

In the case of `N#Cc1cccc(-c2cnc3ccc(NCc4ccccc4)nn23)c1`, the pIC50 in [1] was under 5.00.

Turning to `N#Cc1ccc(-c2cnc3ccc(NCc4cccc(F)c4)nn23)cc1`, the negative-log IC50 (pIC50) in [1] was 5.41.

Take `OCc1ccc(-c2cnc3ccc(NCc4cccc(F)c4)nn23)cc1`: the pIC50 in [1] was 5.72.

As for `COc1ccccc1CNc1ccc2ncc(-c3ccc(C#N)cc3)n2n1`, in [1], the pIC50 is 6.00.

The term pIC50 denotes −log10 of the IC50, conventionally taken in molar units. Broadly, the bioavailability is dose-corrected exposure relative to a reference, in per cent. For orientation: AUC means the area under the concentration-time curve, a measure of exposure. As a reminder, the half-life is the time needed for the level to fall by half in the phase considered. A higher half-life goes with slow loss. In general, Cmax refers to the peak of the concentration-time curve.
